Source: ChEMBL document CHEMBL4196192, “MEPicides: α,β-Unsaturated Fosmidomycin Analogues as DXR Inhibitors against Malaria” (J Med Chem, 2018)
pIC50: −log10 of the molar value. Calls of active or inactive are those of the source. No cut-off for these calls is given here.

How the values were obtained:
Plasmodium falciparum [1] = test: Growth inhibition of Plasmodium falciparum 3D7 asynchronous cultures by PicoGreen dye based assay; type: functional, organism-based
[2] = target: T1, 1-deoxy-D-xylulose 5-phosphate reductoisomerase, apicoplastic (Plasmodium falciparum (isolate 3D7)) (UniProt Q8IKG4); test: Inhibition of Plasmodium falciparum DXR assessed as reduction in NADPH oxidation at 100 uM in presence of DOXP by UV-visible spectrophotometry
T1 sequence (whole entry): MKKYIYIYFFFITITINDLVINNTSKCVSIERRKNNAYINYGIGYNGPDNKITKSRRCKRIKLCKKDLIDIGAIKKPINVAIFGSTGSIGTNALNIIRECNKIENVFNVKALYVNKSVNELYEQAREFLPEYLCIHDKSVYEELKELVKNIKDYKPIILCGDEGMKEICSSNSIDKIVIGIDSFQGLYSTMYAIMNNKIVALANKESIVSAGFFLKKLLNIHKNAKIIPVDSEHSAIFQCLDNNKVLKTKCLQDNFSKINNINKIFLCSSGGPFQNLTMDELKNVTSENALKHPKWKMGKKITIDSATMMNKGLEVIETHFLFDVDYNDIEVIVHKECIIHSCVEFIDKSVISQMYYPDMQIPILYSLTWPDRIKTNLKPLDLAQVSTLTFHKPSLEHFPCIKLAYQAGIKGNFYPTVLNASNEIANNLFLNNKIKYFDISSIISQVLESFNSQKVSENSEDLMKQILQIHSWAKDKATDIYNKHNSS
How it was run: (§1)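 Recombinant P. falciparum DXR (0.86 μM) in 100 mM Tris pH 7.8, 25 mM MgCl2, 150 μM NADPH, at 37 °C; inhibitor at a single 100 μM; reaction started with 144 μM DOXP; NADPH oxidation followed at 340 nm by UV-vis spectrophotometry; percent remaining activity; duplicate.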

Plasmodium falciparum [3] = test: Growth inhibition of Plasmodium falciparum; type: functional, organism-based
[4] = target: T1, 1-deoxy-D-xylulose 5-phosphate reductoisomerase, apicoplastic (Plasmodium falciparum (isolate 3D7)); test: Inhibition of Plasmodium falciparum DXR assessed as remaining enzyme activity by measuring NADPH oxidation at 100 uM in presence of DOXP by UV-visible spectrophotometry; how it was run: as §1
Plasmodium falciparum [5] = test: Growth inhibition of Plasmodium falciparum containing had1 mutation at 0.01 to 100 uM by PicoGreen dye based assay; type: functional, organism-based
Plasmodium falciparum [6] = test: Effect on DXR protein level in Plasmodium falciparum 3D7 at 5 times growth inhibitory IC50 incubated for 10 hrs by LC-MS/MS method; type: organism-based
HepG2 = test: Cytotoxicity in human HepG2 cells; type: cell-based
[7] = Half life in mouse plasma; type: ADME, cell-free
Plasmodium falciparum [8] = test: Growth inhibition of Plasmodium falciparum 3D7 asynchronous cultures at 0.01 to 100 uM incubated for 72 hrs in presence of excess IPP by PicoGreen dye based assay; type: functional, organism-based
[9] = target: T1, 1-deoxy-D-xylulose 5-phosphate reductoisomerase, apicoplastic (Plasmodium falciparum (isolate 3D7)); test: Inhibition of DXR in Plasmodium falciparum 3D7 assessed as reduction in MEP levels at 5 times growth inhibitory IC50 incubated for 10 hrs by LC-MS/MS method
[10] = target: T1, 1-deoxy-D-xylulose 5-phosphate reductoisomerase, apicoplastic (Plasmodium falciparum (isolate 3D7)); test: Inhibition of DXR in Plasmodium falciparum 3D7 assessed as reduction in CDP-ME levels at 5 times growth inhibitory IC50 incubated for 10 hrs by LC-MS/MS method
[11] = target: T1, 1-deoxy-D-xylulose 5-phosphate reductoisomerase, apicoplastic (Plasmodium falciparum (isolate 3D7)); test: Inhibition of DXR in Plasmodium falciparum 3D7 assessed as reduction in MEcPP levels at 5 times growth inhibitory IC50 incubated for 10 hrs by LC-MS/MS method
Plasmodium falciparum [12] = test: Growth inhibition of Plasmodium falciparum containing had1 mutation expressing GFP-HAD1 by PicoGreen dye based assay; type: functional, organism-based
Plasmodium berghei [13] = test: (§2) Antimalarial activity against luciferase-expressing Plasmodium berghei ANKA infected in Swiss Webster mouse assessed as reduction in parasitemia by measuring reduction in luciferin signal intensity at 20 mg/kg, ip administered daily for 5 days starting from 2 days post infection by luciferase-luciferin based reporter assay relative to untreated control; type: functional
Plasmodium berghei [14] = test: as §2, with “50” for “20”; type: functional, organism-based
Mus musculus [15] = test: Toxicity in luciferase-expressing Plasmodium berghei ANKA infected Swiss Webster mouse assessed as induction of adverse events at 20 mg/kg, ip administered daily for 5 days starting from 2 days post infection; type: organism-based; settings: in vivo
How it was run: (§3)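 Female Swiss Webster mice (25–30 g) infected ip with 10^3 luciferase-expressing P. berghei, then given ip doses daily for 5 days from day 2 in 2% methylcellulose/0.5% Tween 80 vehicle, groups of five; mice observed for adverse effects over the dosing period.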

Mus musculus [16] = test: Toxicity in luciferase-expressing Plasmodium berghei ANKA infected Swiss Webster mouse assessed as induction of adverse events at 50 mg/kg, ip administered daily for 5 days starting from 2 days post infection; type: organism-based; settings: in vivo; how it was run: as §3
[17] = Selectivity index, ratio of IC50 for cytotoxicity in human HepG2 cells to IC50 for growth inhibition of Plasmodium falciparum 3D7 asynchronous cultures; type: toxicity, cell-based; settings: read-out: Ratio IC50
[18] = Half life in mouse liver microsomes; type: ADME, microsome
Plasmodium falciparum [19] = test: Resistance index, ratio of IC50 for Plasmodium falciparum containing had1 mutation to IC50 for growth inhibition of wild type Plasmodium falciparum 3D7 asynchronous cultures; type: functional
[20] = target: T2, 1-deoxy-D-xylulose 5-phosphate reductoisomerase, apicoplastic (Plasmodium falciparum (isolate 3D7), UniProt Q8IKG4); test: Inhibition of Plasmodium falciparum DXR
T2 sequence (Q8IKG4 whole entry): T1 sequence (whole entry)
How it was run: (§4)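 Recombinant P. falciparum DXR (0.86 μM) in 100 mM Tris pH 7.8, 25 mM MgCl2 and 150 μM NADPH at 37 °C. Reaction started with 144 μM DOXP. NADPH oxidation followed at 340 nm by UV–visible spectrophotometry. Compounds were screened first at a single 100 μM concentration as percent remaining activity. Assays were run in duplicate.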

[21] = target: T2, 1-deoxy-D-xylulose 5-phosphate reductoisomerase, apicoplastic; test: Inhibition of Plasmodium falciparum DXR assessed as reduction in NADPH oxidation in presence of DOXP by UV-visible spectrophotometry; how it was run: as §4
Plasmodium berghei [22] = test: Antimalarial activity against luciferase-expressing Plasmodium berghei ANKA infected in Swiss Webster mouse assessed as reduction in parasitemia at 20 mg/kg, ip administered daily for 5 days starting from 2 days post infection by luciferase-luciferin based reporter assay; type: functional, organism-based

Structure (SMILES): CC(=O)N(O)C/C=C/P(=O)(OCOC(=O)C(C)(C)C)OCOC(=O)C(C)(C)C
- pIC50 (Plasmodium falciparum [1]): 7.74

Structure (SMILES): CC(=O)N(C/C=C/P(=O)(O)O)OCc1ccc(-c2ccccc2)cc1
- inhibition [2]: > 75%
- pIC50 (Plasmodium falciparum [1]): 5.64

Structure (SMILES): CC(=O)N(CCCP(=O)(OCOC(=O)C(C)(C)C)OCOC(=O)C(C)(C)C)OCc1ccc2ccccc2c1
- pIC50 (Plasmodium falciparum [3]): 4.48

Structure (SMILES): O=C(N(O)C/C=C/P(=O)(O)O)C(F)(F)F
- Activity [4]: 37%
- inhibition [2]: > 75%
- pIC50 (Plasmodium falciparum [1]): 3.95

Structure (SMILES): CC(=O)N(C/C=C/P(=O)(OCOC(=O)C(C)(C)C)OCOC(=O)C(C)(C)C)OCc1ccc2ccccc2c1
- pIC50 (Plasmodium falciparum [1]): 4.30

Structure (SMILES): COC(=O)N(O)C/C=C/P(=O)(O)O
- inhibition [2]: > 75%
- pIC50 (Plasmodium falciparum [1]): 4.54

Structure (SMILES): CC(=O)N(C/C=C/P(=O)(O)O)OCc1ccc(C(C)C)cc1
- inhibition [2]: > 75%
- pIC50 (Plasmodium falciparum [1]): 5.96
- growth inhibition (GI) (Plasmodium falciparum [5]): inactive

Structure (SMILES): CC(=O)N(C/C=C/P(=O)(OCOC(=O)C(C)(C)C)OCOC(=O)C(C)(C)C)OCc1ccc(-c2ccccc2)cc1
- pIC50 (Plasmodium falciparum [1]): 4.36

Structure (SMILES): CC(C)(C)C(=O)OCOP(=O)(/C=C/CN(O)C=O)OCOC(=O)C(C)(C)C
- pIC50 (Plasmodium falciparum [1]): 7.89
- Activity (Plasmodium falciparum [6]): Non-Toxic
- pIC50 (HepG2): < 4.30
- t1/2 [7]: < 0.083 h
- growth inhibition (GI) (Plasmodium falciparum [8]): inactive
- inhibition [9]: Active
- inhibition [10]: Active
- inhibition [11]: Active
- growth inhibition (GI) (Plasmodium falciparum [12]): Active
- log(activity) (Plasmodium berghei [13]): 3
- Activity (Plasmodium berghei [14]): Active
- Activity (Mus musculus [15]): Non-Toxic
- Activity (Mus musculus [16]): Non-Toxic

Structure (SMILES): C[C@@H]1CC[C@H]2[C@@H](C)C(=O)O[C@@H]3O[C@@]4(C)CC[C@@H]1[C@]32OO4 [ARTEMISININ]
- pIC50 (Plasmodium falciparum [1]): 7.98

Structure (SMILES): CC(=O)N(C/C=C/P(=O)(O)O)OCc1ccc2ccccc2c1
- Activity [4]: 25%
- inhibition [2]: > 75%
- pIC50 (Plasmodium falciparum [1]): 4.58

Structure (SMILES): O=CN(O)C/C=C/P(=O)([O-])O.[Na+]
- inhibition [2]: > 75%
- pIC50 (Plasmodium falciparum [1]): 7.72
- pIC50 (HepG2): < 4.30
- selectivity ratio [17]: 2630
- t1/2 [18]: > 1 h
- t1/2 [7]: > 2 h
- growth inhibition (GI) (Plasmodium falciparum [8]): inactive
- Ratio IC50 (Plasmodium falciparum [19]): 3.4
- growth inhibition (GI) (Plasmodium falciparum [12]): Active

Structure (SMILES): CC(=O)N(O)CCCP(=O)(O)O
- pIC50 [20]: 7.62
- pIC50 (Plasmodium falciparum [3]): 6.46 to 7.05
- pIC50 [21]: 7.64
- inhibition [2]: > 75%
- pIC50 (Plasmodium falciparum [1]): 6.29

Structure (SMILES): CC(C)(C)C(=O)OCOP(=O)(/C=C/CN(O)C(=O)C(F)(F)F)OCOC(=O)C(C)(C)C
- pIC50 (Plasmodium falciparum [1]): 4.84

Structure (SMILES): CC(=O)N(C/C=C/P(=O)(O)O)OC(C)c1ccccc1 (configuration not stated)
- inhibition [2]: > 75%
- pIC50 (Plasmodium falciparum [1]): 5.92

Structure (SMILES): CC(=O)N(O)C/C=C/P(=O)(O)O
- pIC50 [21]: 6.69
- inhibition [2]: > 75%
- pIC50 (Plasmodium falciparum [1]): 6.69

Structure (SMILES): O=CN(O)CCCP(=O)(O)O [FOSMIDOMYCIN SODIUM]
- pIC50 (Plasmodium falciparum [3]): 6.46 to 7.05
- inhibition [2]: > 75%
- pIC50 (Plasmodium falciparum [1]): 5.96

Structure (SMILES): CC(=O)N(C/C=C/P(=O)(OCOC(=O)C(C)(C)C)OCOC(=O)C(C)(C)C)OCc1ccc(C(C)C)cc1
- pIC50 (Plasmodium falciparum [1]): 4.26

Structure (SMILES): CCN(CC)CCCC(C)Nc1ccnc2cc(Cl)ccc12 (configuration not stated)
- Activity (Plasmodium berghei [22]): Active

Structure (SMILES): COC(=O)N(O)C/C=C/P(=O)(OCOC(=O)C(C)(C)C)OCOC(=O)C(C)(C)C
- pIC50 (Plasmodium falciparum [1]): 4.63
